The values below come from ChEMBL document CHEMBL4145673, “Glucopyranosylbianthrones from the Algerian Asphodelus tenuifolius: Structural Insights and Biological Evaluation on Melanoma Cancer Cells” (J Nat Prod, 2018).

Each structure is given as a SMILES string. Active and inactive are the calls of the source. The calls are words filed in the database; no cut-off is given here.

Experiment [1] concerns A-375. The experiment in a line: Antiproliferative activity against human A375 cells measured after 48 hrs by MTT assay. It is filed as functional, cell-based. In outline:
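A375 melanoma cells grown in DMEM with 10% FBS, 2 mM L-glutamine, penicillin/streptomycin at 37 °C, 5% CO2, subcultured every 2 days; seeded 1 × 10^4/well in triplicate, exposed 48 h to 5−50 μM (DMSO stock diluted into medium; vehicle control 0.1% v/v DMSO). MTT conversion read-out; IC50 from viability dose−response curves versus DMSO-treated control.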

Experiment [2] has as its system A-375. The experiment in a line: Induction of apoptosis in human A375 cells assessed as increase in hypodiploid nuclei at 20 to 40 uM measured after 48 hrs by propidium iodide staining based flow cytometry relative to control. It is filed as functional. In short, it runs like this:
(§1)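 A375 cells exposed 48 h (text gives 20, 30, 40 μM; methods give 10, 20, 40 μM), harvested, washed in cold PBS, stained 30 min at 4 °C in hypotonic PI buffer (0.1% sodium citrate, 0.1% Triton X-100, 25 μg/mL PI, 10 μg/mL RNase A). Flow cytometry for G0/G1, S, G2/M distribution and hypodiploid nuclei; means ± SD, triplicate determinations; two-way ANOVA with Bonferroni.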
Background: In flow cytometry, cells or beads pass a laser one at a time.

Experiment [3] relates to A-375. The experiment in a line: Cell cycle arrest in human A375 cells assessed as increase in accumulation at S-phase at 20 to 40 uM measured after 48 hrs by propidium iodide staining based flow cytometry. It is filed as functional. In short, it runs like this: as §1
For experiment [4], the system named is A-375. As to the kind of experiment: Cell cycle arrest in human A375 cells assessed as decrease in accumulation at G1-phase at 20 to 40 uM measured after 48 hrs by propidium iodide staining based flow cytometry. It is filed as functional. In outline:
as §1

For experiment [5], the system named is A-375. As to the kind of experiment: Cell cycle arrest in human A375 cells measured after 48 hrs by propidium iodide staining based flow cytometry. In kind it is functional. In outline:
as §1

Experiment [6] concerns A-375. The experiment in a line: Cell cycle arrest in human A375 cells assessed as increase in accumulation at G2/M-phase at 20 to 40 uM measured after 48 hrs by propidium iodide staining based flow cytometry. In kind it is functional. In short, it runs like this:
as §1

The test system of experiment [7] is A-375. As to the kind of experiment: Cell cycle arrest in human A375 cells assessed as decrease in accumulation at S-phase at 20 to 40 uM measured after 48 hrs by propidium iodide staining based flow cytometry. It is filed as functional. In short, it runs like this: as §1

The IC50 is the point on the concentration scale where inhibition reaches its midpoint. A lower IC50 goes with greater potency. Regarding `Cc1cc(O)c2c(c1)[C@](O)(C1O[C@H](CO)[C@@H](O)[C@H](O)[C@H]1O)c1ccc(-c3c(C)cc(O)c4c3C(=O)c3cccc(O)c3C4=O)c(O)c1C2=O` (single isomer, unassigned; atropisomer M) [listing 1 of 2 here], the midpoint of inhibition in experiment [1] (Homo sapiens, A-375, 48 h), the IC50, lay at 20.6 µM. In experiment [2], the Activity is 13.2%.
With `Cc1cc(O)c2c(c1)[C@](O)(C1O[C@H](CO)[C@@H](O)[C@H](O)[C@H]1O)c1ccc(-c3c(C)cc(O)c4c3C(=O)c3cccc(O)c3C4=O)c(O)c1C2=O` (single isomer, unassigned; atropisomer M) [listing 2 of 2 here], the Activity result in experiment [1] and in experiment [5] was “Dose-dependent effect” throughout. Also, the outcome in experiment [3] and in experiment [4] was Active.
Turning to `Cc1cc(O)c2c(c1)[C@](O)(C1O[C@H](CO)[C@@H](O)[C@H](O)[C@H]1O)c1ccc(-c3c(C)cc(O)c4c3C(=O)c3cccc(O)c3C4=O)c(O)c1C2=O` (atropisomer P) [listing 1 of 2 here], the Activity entry in experiment [1] and in experiment [5] was “Dose-dependent effect” throughout. The outcome in experiment [4], in experiment [6] and in experiment [7] was Active.
`Cc1cc(O)c2c(c1)[C@](O)(C1O[C@H](CO)[C@@H](O)[C@H](O)[C@H]1O)c1ccc(-c3c(C)cc(O)c4c3C(=O)c3cccc(O)c3C4=O)c(O)c1C2=O` (atropisomer P) [listing 2 of 2 here] yielded an IC50 in experiment [1] (a-375) of 23.2 µM. Further, the Activity in experiment [2] came out at 12.2%.
